According to ChEMBL document CHEMBL3244396, “Synthesis and antileukemic activity of 5-substituted 2,3-dihydro-6,7-bis(hydroxymethyl)-1H-pyrrolizine diesters” (J Med Chem, 1977):
≈ marks a conversion by molar mass, not a printed value.

How the values were obtained:
P388 [1] = assay: Antitumor activity against mouse P388 cells allografted in male CDF1 mouse assessed as change in body weight at 25 mg/kg, ip administered daily for 9 days as Klucel suspension starting 24 hrs after tumor inoculation; format: functional; conditions: route intraperitoneal
Summary of the method: (§1)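 Ascitic fluid carrying P388 cells was inoculated ip. Compound was given ip in nine daily doses, starting 24 h after inoculation, in Klucel (hydroxypropylcellulose) suspension or in saline with Tween-80. Body-weight difference (treated minus control) was recorded on day 5. Survival was scored as %T/C of median survival time, and 30-day survival counted as cure.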

L1210 [2] = assay: Antileukemic activity against mouse L1210 cells allografted in female CDF1 mouse assessed as change in body weight at 6.25 mg/kg, ip administered daily for 9 days as Klucel suspension starting 24 hrs after tumor inoculation; format: functional; conditions: route intraperitoneal
Summary of the method: (§2)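 Ascitic fluid carrying L1210 cells was inoculated ip. Compound was given ip as a Klucel (hydroxypropylcellulose) suspension in nine daily doses, starting 24 h after inoculation. Body-weight difference (treated minus control) was recorded on day 5. Survival was scored as %T/C of mean survival time.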

P388 [3] = assay: Antitumor activity against mouse P388 cells allografted in female CDF1 mouse assessed as disease cures by measuring 30-days host survival at 6.25 mg/kg, ip administered daily for 9 days as Klucel suspension starting 24 hrs after tumor inoculation relative to control; format: functional; conditions: route intraperitoneal
Summary of the method: (§3)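 P388 leukemia given as an ascitic fluid cell inoculum, ip, to mice of the strain and sex in each line. Nine daily ip doses were given in a Klucel (hydroxypropylcellulose) suspension, starting 24 h after inoculation. Read-out is median survival time as %T/C, with >125 taken as significant; a "cure" means 30-day survival.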

L1210 [4] = assay: Antileukemic activity against mouse L1210 cells allografted in female CDF1 mouse assessed as change in body weight at 3.13 mg/kg, ip administered daily for 9 days as Klucel suspension starting 24 hrs after tumor inoculation; format: functional; conditions: route intraperitoneal; summary of the method: as §2
L1210 [5] = assay: Antileukemic activity against mouse L1210 cells allografted in female CDF1 mouse assessed as change in body weight at 12.5 mg/kg, ip administered daily for 9 days as Klucel suspension starting 24 hrs after tumor inoculation; format: functional; conditions: route intraperitoneal; summary of the method: as §2
P388 [6] = assay: Antitumor activity against mouse P388 cells allografted in male CDF1 mouse assessed as disease cures by measuring 30-days host survival at 50 mg/kg, ip administered daily for 9 days as Klucel suspension starting 24 hrs after tumor inoculation relative to control; format: functional; conditions: route intraperitoneal; summary of the method: as §3
P388 [7] = assay: Antitumor activity against mouse P388 cells allografted in female BDF1 mouse assessed as disease cures by measuring 30-days host survival at 0.78 mg/kg, ip administered daily for 9 days as Klucel suspension starting 24 hrs after tumor inoculation relative to control; format: functional; conditions: route intraperitoneal; summary of the method: as §3
Mus musculus [8] = assay: Toxicity in female CDF1 mouse allografted with mouse P388 cells assessed as animal survival at 6.25 mg/kg, ip administered daily for 9 days as Klucel suspension starting 24 hrs after tumor inoculation; format: organism-based; set-up: dose 6.25 mg/kg, route intraperitoneal; conditions: in vivo
Summary of the method: (§4)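 P-388 leukemia ascitic fluid inoculated ip. Compound given ip as a suspension in Klucel (hydroxypropylcellulose), once daily for nine doses beginning 24 h post-inoculation. Acute toxicity assessed as toxicity-day survivors per group. Survival was followed up to 30 days, with 30-day survival counted as "cure". Follows NCI screening protocols.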

P388 [9] = assay: Antitumor activity against mouse P388 cells allografted in female CDF1 mouse assessed as change in body weight at 12.5 mg/kg, ip administered daily for 9 days as Klucel suspension starting 24 hrs after tumor inoculation; format: functional; conditions: route intraperitoneal; summary of the method: as §1
P388 [10] = assay: Antitumor activity against mouse P388 cells allografted in female CDF1 mouse assessed as change in body weight at 6.25 mg/kg, ip administered daily for 9 days as Klucel suspension starting 24 hrs after tumor inoculation; format: functional; conditions: route intraperitoneal; summary of the method: as §1
P388 [11] = assay: Antitumor activity against mouse P388 cells allografted in female CDF1 mouse assessed as change in body weight at 3.13 mg/kg, ip administered daily for 9 days as Klucel suspension starting 24 hrs after tumor inoculation; format: functional; conditions: route intraperitoneal; summary of the method: as §1
P388 [12] = assay: Antitumor activity against mouse P388 cells allografted in female CDF1 mouse assessed as disease cures by measuring 30-days host survival at 12.5 mg/kg, ip administered daily for 9 days as Klucel suspension starting 24 hrs after tumor inoculation relative to control; format: functional; conditions: route intraperitoneal; summary of the method: as §3
[13] = Cytotoxicity against human 9KB cells treated as ethanol solution; format: functional; conditions: read-out: ED50 (the source's name)
Summary of the method: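 Compound applied as an ethanol solution; activity read out as ED50 under the general screening protocol.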

P388 [14] = assay: Antitumor activity against mouse P388 cells allografted in female BDF1 mouse assessed as change in body weight at 1.56 mg/kg, ip administered daily for 9 days as Klucel suspension starting 24 hrs after tumor inoculation; format: functional; conditions: route intraperitoneal; summary of the method: as §1
Mus musculus [15] = assay: Toxicity in female BDF1 mouse allografted with mouse P388 cells assessed as animal survival at 0.78 mg/kg, ip administered daily for 9 days as Klucel suspension starting 24 hrs after tumor inoculation; format: organism-based; set-up: dose 0.78 mg/kg, route intraperitoneal; conditions: in vivo; summary of the method: as §4
Mus musculus [16] = assay: Toxicity in male CDF1 mouse allografted with mouse P388 cells assessed as animal survival at 100 mg/kg, ip administered daily for 9 days as Klucel suspension starting 24 hrs after tumor inoculation; format: organism-based; set-up: dose 100 mg/kg, route intraperitoneal; conditions: in vivo; summary of the method: as §4
L1210 [17] = assay: Antileukemic activity against mouse L1210 cells allografted in female CDF1 mouse assessed as host mean survival time at 6.25 mg/kg, ip administered daily for 9 days as Klucel suspension starting 24 hrs after tumor inoculation relative to control; format: functional; conditions: route intraperitoneal
Summary of the method: (§5)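 L1210 leukemia given as an ascitic fluid cell inoculum, ip, to mice of the strain and sex in each line. Test material was given ip for nine daily doses starting 24 h after inoculation, in a Klucel (hydroxypropylcellulose) suspension. Read-out is mean survival time as %T/C versus controls, with >125 taken as significant.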

L1210 [18] = assay: Antileukemic activity against mouse L1210 cells allografted in female CDF1 mouse assessed as host mean survival time at 12.5 mg/kg, ip administered daily for 9 days as Klucel suspension starting 24 hrs after tumor inoculation relative to control; format: functional; conditions: route intraperitoneal; summary of the method: as §5
Mus musculus [19] = assay: Toxicity in male CDF1 mouse allografted with mouse P388 cells assessed as animal survival at 200 mg/kg, ip administered daily for 9 days as Klucel suspension starting 24 hrs after tumor inoculation; format: organism-based; set-up: dose 200 mg/kg, route intraperitoneal; conditions: in vivo; summary of the method: as §4
Mus musculus [20] = assay: Toxicity in female CDF1 mouse allografted with mouse P388 cells assessed as animal survival at 12.5 mg/kg, ip administered daily for 9 days as Klucel suspension starting 24 hrs after tumor inoculation; format: organism-based; set-up: dose 12.5 mg/kg, route intraperitoneal; conditions: in vivo; summary of the method: as §4
P388 [21] = assay: Antitumor activity against mouse P388 cells allografted in male CDF1 mouse assessed as change in body weight at 50 mg/kg, ip administered daily for 9 days as Klucel suspension starting 24 hrs after tumor inoculation; format: functional; conditions: route intraperitoneal; summary of the method: as §1
Mus musculus [22] = assay: Toxicity in female CDF1 mouse allografted with mouse L1210 cells assessed as animal survival at 6.25 mg/kg, ip administered daily for 9 days as Klucel suspension starting 24 hrs after tumor inoculation measured on fifth day; format: organism-based; set-up: dose 6.25 mg/kg, route intraperitoneal; conditions: in vivo
Summary of the method: (§6)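 L1210 leukemia passaged as ascitic fluid and inoculated ip. Test agent given ip as a Klucel (hydroxypropylcellulose) suspension, nine daily doses starting 24 h after tumor inoculation. Acute toxicity read as toxicity-day survivors per group (out of 6), recorded on day 5. Animal weight difference T − C was also recorded. Follows NCI screening protocols.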

P388 [23] = assay: Antitumor activity against mouse P388 cells allografted in female BDF1 mouse assessed as change in body weight at 0.78 mg/kg, ip administered daily for 9 days as Klucel suspension starting 24 hrs after tumor inoculation; format: functional; conditions: route intraperitoneal; summary of the method: as §1
L1210 [24] = assay: Antileukemic activity against mouse L1210 cells allografted in female CDF1 mouse assessed as host mean survival time at 3.13 mg/kg, ip administered daily for 9 days as Klucel suspension starting 24 hrs after tumor inoculation relative to control; format: functional; conditions: route intraperitoneal; summary of the method: as §5
P388 [25] = assay: Antitumor activity against mouse P388 cells allografted in male CDF1 mouse assessed as change in body weight at 200 mg/kg, ip administered daily for 9 days as Klucel suspension starting 24 hrs after tumor inoculation; format: functional; conditions: route intraperitoneal; summary of the method: as §1
P388 [26] = assay: Antitumor activity against mouse P388 cells allografted in female BDF1 mouse assessed as disease cures by measuring 30-days host survival at 1.56 mg/kg, ip administered daily for 9 days as Klucel suspension starting 24 hrs after tumor inoculation relative to control; format: functional; conditions: route intraperitoneal; summary of the method: as §3
P388 [27] = assay: Antitumor activity against mouse P388 cells allografted in female CDF1 mouse assessed as disease cures by measuring 30-days host survival at 3.13 mg/kg, ip administered daily for 9 days as Klucel suspension starting 24 hrs after tumor inoculation relative to control; format: functional; conditions: route intraperitoneal; summary of the method: as §3
Mus musculus [28] = assay: Toxicity in female CDF1 mouse allografted with mouse P388 cells assessed as animal survival at 3.13 mg/kg, ip administered daily for 9 days as Klucel suspension starting 24 hrs after tumor inoculation; format: organism-based; set-up: dose 3.13 mg/kg, route intraperitoneal; conditions: in vivo; summary of the method: as §4
Mus musculus [29] = assay: Toxicity in female BDF1 mouse allografted with mouse P388 cells assessed as animal survival at 1.56 mg/kg, ip administered daily for 9 days as Klucel suspension starting 24 hrs after tumor inoculation; format: organism-based; set-up: dose 1.56 mg/kg, route intraperitoneal; conditions: in vivo; summary of the method: as §4
P388 [30] = assay: Antitumor activity against mouse P388 cells allografted in male CDF1 mouse assessed as change in body weight at 100 mg/kg, ip administered daily for 9 days as Klucel suspension starting 24 hrs after tumor inoculation; format: functional; conditions: route intraperitoneal; summary of the method: as §1
Mus musculus [31] = assay: Toxicity in female CDF1 mouse allografted with mouse L1210 cells assessed as animal survival at 3.13 mg/kg, ip administered daily for 9 days as Klucel suspension starting 24 hrs after tumor inoculation measured on fifth day; format: organism-based; set-up: dose 3.13 mg/kg, route intraperitoneal; conditions: in vivo; summary of the method: as §6

Question: What does the source list for `CNC(=O)OCc1c(COC(=O)NC)c(-c2ccc(F)cc2)n2c1CCC2`?
Answer: Activity (P388 [1]): -2 g; Activity (L1210 [2]): 0.1 g; T/C (P388 [3]): 145%; Activity (L1210 [4]): 1.1 g; Activity (L1210 [5]): 0.1 g; T/C (P388 [6]): 48%; T/C (P388 [7]): 146%; Activity (Mus musculus [8]): Non-toxic; Activity (P388 [9]): -3.3 g; Activity (P388 [10]): -1 g; Activity (P388 [11]): -0.3 g; T/C (P388 [12]): 153%; EC50 [13]: 0.22 µg/mL (≈ 0.586 µM); Activity (P388 [14]): 0 g; Activity (Mus musculus [15]): Non-toxic; Activity (Mus musculus [16]): Toxic; T/C (L1210 [17]): 107%; T/C (L1210 [18]): 118%; Activity (Mus musculus [19]): Toxic; Activity (Mus musculus [20]): Non-toxic; Activity (P388 [21]): -3.4 g; Activity (Mus musculus [22]): Non-toxic; Activity (P388 [23]): 0.9 g; T/C (L1210 [24]): 115%; Activity (P388 [25]): -1.5 g; T/C (P388 [26]): 122%; T/C (P388 [27]): 171%; Activity (Mus musculus [28]): Non-toxic; Activity (Mus musculus [29]): Non-toxic; Activity (P388 [30]): -1.5 g; Activity (Mus musculus [31]): Non-toxic
